ChEMBL document CHEMBL1151326, “Phytoalexins from hairy roots of Hyoscyamus albus treated with methyl jasmonate” (1998)
≈ marks a conversion by molar mass, not a printed value. Calls of active or inactive are those of the source. The calls are words filed in the database; no cut-off is given here.

Assays:
Staphylococcus aureus = assay: Antibacterial activity against Staphylococcus aureus after 2 days by agar plate dilution method; assay type: functional; conditions: 48 h
Method in brief: (§1)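 Agar plate dilution: each sample concentration is incorporated into soybean casein digest (SCD) agar. Gram-positive bacteria are applied to the agar surface and incubated 2 days at 30 °C. Activity is judged by whether colonies form.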

Bacillus subtilis = assay: Antibacterial activity against Bacillus subtilis after 2 days by agar plate dilution method; assay type: functional; conditions: 48 h; method in brief: as §1
Botrytis cinerea = assay: Antifungal activity against Botrytis cinerea after 2 days by agar plate dilution method; assay type: functional, organism-based
Method in brief: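 Agar plate dilution: each sample concentration is incorporated into potato dextrose (PD) agar. Fungus is applied to the agar surface and incubated 2 days at 30 °C. Activity is judged by whether spores form.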

Row | Compound | MIC (Staphylococcus aureus) | MIC (Bacillus subtilis) | Activity (Botrytis cinerea)
1 | C=C(C)[C@@H]1C[C@@H](O)[C@@]2(C1)C(C)=CC(=O)[C@H](O)[C@H]2C | 500 µg/mL (≈ 2000 µM) | 500 µg/mL (≈ 2000 µM) | –
2 | C=C(C)[C@@H]1C[C@@H](OC(=O)/C(C)=C/C)[C@@]2(C1)C(C)=CC(=O)[C@H](O)[C@H]2C | 100 µg/mL (≈ 301 µM) | 250 µg/mL (≈ 752 µM) | Active
3 | C=C(C)[C@@H]1CC[C@@]2(C1)C(C)=CC(=O)C[C@H]2C [SOLAVETIVONE] | 100 µg/mL (≈ 458 µM) | 100 µg/mL (≈ 458 µM) | –
4 | C=C(C)[C@@H]1C[C@@H](OC(=O)C(C)C)[C@@]2(C1)C(C)=CC(=O)[C@H](O)[C@H]2C | 250 µg/mL (≈ 780 µM) | 250 µg/mL (≈ 780 µM) | –
5 | C=C(C)[C@@H]1C[C@@H](OC(=O)C=C(C)C)[C@@]2(C1)C(C)=CC(=O)[C@H](O)[C@H]2C | 100 µg/mL (≈ 301 µM) | 250 µg/mL (≈ 752 µM) | –
